Where two headings read alike, the source gives them in different places.
How the values were obtained:
Type in all cases: cell-based
HeLa cells [1] = assay: MTT
Procedure, shortened: (§1)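 MTT assay on A549, HeLa and MRC9 cells, with cells kept in the dark or irradiated at 450 nm (15.5 mW cm−2, 15 min). […] IC50 values were derived for dark and light conditions. For A549 and HeLa, PI = IC50,dark/IC50,light.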

A549 cells = assay: MTT
Procedure, shortened: as §1

normal MRC9 cells = assay: MTT
Procedure, shortened: as §1

HeLa cells [2] = assay: Mitochondrial membrane potential with JC-1; conditions: 50 μM, 15 min, positive control
Procedure, shortened: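 HeLa cells were untreated, given CCCP (50 μM, 15 min) as positive control, or treated with the test compound (4.5 nM, 24 h). Treated cells were then kept in the dark for 24 h or irradiated (450 nm, 15.5 mW cm−2, 15 min) and incubated 24 h more. Staining used JC-1 (2 μg mL−1, 20 min; λex 488 nm; monomer emission 510–530 nm, J-aggregate emission 590–610 nm).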

IC50 (HeLa cells [1]; read-out: IC50,dark, in the dark)	IC50 (HeLa cells [1]; read-out: IC50,light, irradiation at 450 nm (15.5 mW cm^−2, 15 min))	IC50 (A549 cells; read-out: IC50,dark, A549, in the dark)	IC50 (A549 cells; read-out: IC50,light, A549, irradiation at 450 nm (15.5 mW cm^−2, 15 min))	Compound	IC50 (normal MRC9 cells; read-out: IC50,dark, MRC9, in the dark)	IC50 (normal MRC9 cells; read-out: IC50,light, MRC9, irradiation at 450 nm (15.5 mW cm^−2, 15 min))	mitochondrial membrane potential (JC-1) (HeLa cells [2])
> 100 µM	> 100 µM	> 100 µM	> 100 µM	1-phenyl-5-thioxo-5,6-dihydro-[1,2,4]triazolo[1,5-c]quinazolin-1-ium-2-thiolate [p-Httqt]	> 100 µM	> 100 µM	–
–	–	–	–	N#CC(C#N)=NNc1cccc(Cl)c1 [CCCP, carbonyl cyanide m-chlorophenyl hydrazone]	–	–	reduced the intensity of the red channel

Source: article PMC12510370 (Chemical Science, 2025)
